Tests used:
Details in all cases: stereoisomer not certain
UniProt Q8VGC6 = biological target: T1, UniProt Q8VGC6
T1 sequence (whole entry): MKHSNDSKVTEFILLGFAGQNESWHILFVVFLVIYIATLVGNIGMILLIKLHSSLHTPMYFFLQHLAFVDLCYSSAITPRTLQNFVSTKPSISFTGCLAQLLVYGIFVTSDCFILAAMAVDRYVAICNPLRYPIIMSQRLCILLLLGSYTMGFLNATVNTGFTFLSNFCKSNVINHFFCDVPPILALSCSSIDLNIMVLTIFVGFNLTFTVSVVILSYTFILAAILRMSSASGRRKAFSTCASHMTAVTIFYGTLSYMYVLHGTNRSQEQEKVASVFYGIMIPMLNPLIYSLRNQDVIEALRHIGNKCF
Procedure, shortened: (§1)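 Assay methods differ from source to source, frequently being transient luciferase assays in mammalian cell lines. For each receptor–molecule pair, the label responsive (active) applies when the original authors judged the measured signal statistically different from baseline, and non-responsive (inactive) applies otherwise.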

UniProt Q8VGJ3 = biological target: T2, UniProt Q8VGJ3
T2 sequence (whole entry): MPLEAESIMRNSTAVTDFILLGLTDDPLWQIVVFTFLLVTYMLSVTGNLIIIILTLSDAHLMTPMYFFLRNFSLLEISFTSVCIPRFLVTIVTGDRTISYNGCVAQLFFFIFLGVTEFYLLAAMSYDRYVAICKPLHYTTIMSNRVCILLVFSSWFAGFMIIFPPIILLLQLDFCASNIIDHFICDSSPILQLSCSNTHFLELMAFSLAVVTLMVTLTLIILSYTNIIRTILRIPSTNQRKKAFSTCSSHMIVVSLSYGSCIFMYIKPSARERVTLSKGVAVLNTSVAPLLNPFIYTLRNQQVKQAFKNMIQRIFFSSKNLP
Procedure, shortened: as §1

UniProt Q8VGL0 = biological target: T3, UniProt Q8VGL0
T3 sequence (whole entry): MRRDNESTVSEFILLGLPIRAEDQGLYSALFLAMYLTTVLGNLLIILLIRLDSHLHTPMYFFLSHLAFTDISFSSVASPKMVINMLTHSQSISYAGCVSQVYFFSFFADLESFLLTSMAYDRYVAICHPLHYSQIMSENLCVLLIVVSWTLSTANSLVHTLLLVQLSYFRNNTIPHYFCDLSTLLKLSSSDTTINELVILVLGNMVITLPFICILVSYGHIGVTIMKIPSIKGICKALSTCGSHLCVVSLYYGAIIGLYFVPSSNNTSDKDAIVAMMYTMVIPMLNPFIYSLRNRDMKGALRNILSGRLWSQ
Procedure, shortened: as §1

UniProt Q8VGU3 = biological target: T4, UniProt Q8VGU3
T4 sequence (whole entry): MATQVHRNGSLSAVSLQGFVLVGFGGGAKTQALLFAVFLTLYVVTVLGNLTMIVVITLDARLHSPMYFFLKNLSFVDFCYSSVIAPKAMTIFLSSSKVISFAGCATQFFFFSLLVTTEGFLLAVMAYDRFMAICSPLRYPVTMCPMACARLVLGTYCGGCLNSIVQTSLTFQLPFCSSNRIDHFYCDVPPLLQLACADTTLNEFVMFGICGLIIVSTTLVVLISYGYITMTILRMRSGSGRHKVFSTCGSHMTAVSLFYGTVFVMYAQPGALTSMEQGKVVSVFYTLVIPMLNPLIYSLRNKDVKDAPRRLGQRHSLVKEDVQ
Procedure, shortened: as §1

UniProt Q8VGV7 = biological target: T5, UniProt Q8VGV7
T5 sequence (whole entry): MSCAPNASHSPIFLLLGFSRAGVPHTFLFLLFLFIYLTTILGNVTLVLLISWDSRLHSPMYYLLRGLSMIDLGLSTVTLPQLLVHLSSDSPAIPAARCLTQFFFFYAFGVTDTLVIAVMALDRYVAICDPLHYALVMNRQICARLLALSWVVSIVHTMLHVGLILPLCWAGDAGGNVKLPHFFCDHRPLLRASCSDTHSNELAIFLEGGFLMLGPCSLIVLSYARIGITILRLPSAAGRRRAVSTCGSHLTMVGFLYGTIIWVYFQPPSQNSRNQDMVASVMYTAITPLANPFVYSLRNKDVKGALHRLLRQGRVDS
Procedure, shortened: as §1

UniProt Q8VGX3 = biological target: T6, UniProt Q8VGX3
T6 sequence (whole entry): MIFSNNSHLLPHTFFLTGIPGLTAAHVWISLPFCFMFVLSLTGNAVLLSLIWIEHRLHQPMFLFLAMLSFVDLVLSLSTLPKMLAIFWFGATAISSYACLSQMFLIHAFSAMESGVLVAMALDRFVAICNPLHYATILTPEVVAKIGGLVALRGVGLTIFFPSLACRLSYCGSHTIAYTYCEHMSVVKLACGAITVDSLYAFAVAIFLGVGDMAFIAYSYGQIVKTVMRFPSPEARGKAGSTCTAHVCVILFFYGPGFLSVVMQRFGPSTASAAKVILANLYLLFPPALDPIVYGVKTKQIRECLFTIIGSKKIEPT
Procedure, shortened: as §1

UniProt Q8VGX5 = biological target: T7, UniProt Q8VGX5
T7 sequence (whole entry): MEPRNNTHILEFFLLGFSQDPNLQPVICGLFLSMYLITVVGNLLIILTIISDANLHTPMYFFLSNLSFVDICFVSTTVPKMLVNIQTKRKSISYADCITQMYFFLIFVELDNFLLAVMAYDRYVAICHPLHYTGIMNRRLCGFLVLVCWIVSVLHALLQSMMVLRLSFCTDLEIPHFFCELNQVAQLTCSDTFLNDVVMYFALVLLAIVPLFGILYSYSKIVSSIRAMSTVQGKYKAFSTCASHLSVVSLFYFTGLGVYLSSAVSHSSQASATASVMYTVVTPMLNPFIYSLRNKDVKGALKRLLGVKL
Procedure, shortened: as §1

UniProt Q8VGD7 = biological target: T8, UniProt Q8VGD7
T8 sequence (whole entry): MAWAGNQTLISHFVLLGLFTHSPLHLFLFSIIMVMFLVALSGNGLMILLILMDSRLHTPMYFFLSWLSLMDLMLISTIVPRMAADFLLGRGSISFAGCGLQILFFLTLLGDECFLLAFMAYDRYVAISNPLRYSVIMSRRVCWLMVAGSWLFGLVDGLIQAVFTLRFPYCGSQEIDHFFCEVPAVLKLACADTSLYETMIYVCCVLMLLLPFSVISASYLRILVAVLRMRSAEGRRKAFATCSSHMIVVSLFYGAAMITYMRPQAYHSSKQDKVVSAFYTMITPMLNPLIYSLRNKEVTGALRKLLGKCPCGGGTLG
Procedure, shortened: as §1

UniProt Q8VGH1 = biological target: T9, UniProt Q8VGH1
T9 sequence (whole entry): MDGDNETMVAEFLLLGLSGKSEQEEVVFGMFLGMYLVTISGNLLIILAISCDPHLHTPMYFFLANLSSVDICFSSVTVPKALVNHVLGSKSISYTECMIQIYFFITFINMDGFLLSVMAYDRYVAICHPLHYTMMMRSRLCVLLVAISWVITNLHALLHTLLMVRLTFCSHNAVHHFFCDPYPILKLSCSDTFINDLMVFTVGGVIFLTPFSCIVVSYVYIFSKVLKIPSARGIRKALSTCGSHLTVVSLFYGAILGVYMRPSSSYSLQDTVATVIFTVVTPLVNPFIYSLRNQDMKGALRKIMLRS
Procedure, shortened: as §1

UniProt Q8VGJ1 = biological target: T10, UniProt Q8VGJ1
T10 sequence (whole entry): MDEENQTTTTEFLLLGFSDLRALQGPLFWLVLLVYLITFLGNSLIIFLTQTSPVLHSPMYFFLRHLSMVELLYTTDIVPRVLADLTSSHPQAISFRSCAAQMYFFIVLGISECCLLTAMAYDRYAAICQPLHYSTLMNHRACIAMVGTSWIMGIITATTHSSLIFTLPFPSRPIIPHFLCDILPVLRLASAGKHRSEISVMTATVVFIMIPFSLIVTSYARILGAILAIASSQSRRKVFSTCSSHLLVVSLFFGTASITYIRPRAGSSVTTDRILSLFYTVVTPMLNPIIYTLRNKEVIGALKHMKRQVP
Procedure, shortened: as §1

UniProt Q8VGJ5 = biological target: T11, UniProt Q8VGJ5
T11 sequence (whole entry): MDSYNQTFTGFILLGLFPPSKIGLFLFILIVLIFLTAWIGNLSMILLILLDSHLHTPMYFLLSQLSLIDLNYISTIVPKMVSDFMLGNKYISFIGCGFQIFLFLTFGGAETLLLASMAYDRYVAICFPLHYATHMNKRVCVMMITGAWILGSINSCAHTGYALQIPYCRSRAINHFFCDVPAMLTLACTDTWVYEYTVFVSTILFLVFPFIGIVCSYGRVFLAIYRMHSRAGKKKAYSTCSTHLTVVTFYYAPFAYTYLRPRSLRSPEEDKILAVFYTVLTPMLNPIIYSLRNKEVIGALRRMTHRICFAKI
Procedure, shortened: as §1

UniProt Q8VGL7 = biological target: T12, UniProt Q8VGL7
T12 sequence (whole entry): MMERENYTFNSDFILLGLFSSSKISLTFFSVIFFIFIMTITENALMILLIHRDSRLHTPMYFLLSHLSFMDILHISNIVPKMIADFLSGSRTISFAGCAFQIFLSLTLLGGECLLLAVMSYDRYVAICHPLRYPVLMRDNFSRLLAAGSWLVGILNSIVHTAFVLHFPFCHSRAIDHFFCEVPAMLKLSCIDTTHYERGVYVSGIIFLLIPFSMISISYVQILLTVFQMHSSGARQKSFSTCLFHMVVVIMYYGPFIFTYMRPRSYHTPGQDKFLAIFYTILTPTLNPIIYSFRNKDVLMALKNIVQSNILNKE
Procedure, shortened: as §1

UniProt Q8VGM2 = biological target: T13, UniProt Q8VGM2
T13 sequence (whole entry): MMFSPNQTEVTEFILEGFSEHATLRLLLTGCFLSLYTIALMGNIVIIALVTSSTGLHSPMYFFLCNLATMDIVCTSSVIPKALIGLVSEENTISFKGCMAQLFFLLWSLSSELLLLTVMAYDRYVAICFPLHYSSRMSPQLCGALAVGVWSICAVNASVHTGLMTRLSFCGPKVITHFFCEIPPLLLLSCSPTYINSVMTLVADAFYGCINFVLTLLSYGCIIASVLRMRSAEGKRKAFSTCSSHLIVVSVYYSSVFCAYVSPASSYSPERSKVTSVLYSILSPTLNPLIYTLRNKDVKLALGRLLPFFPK
Procedure, shortened: as §1

UniProt Q8VGP6 = biological target: T14, UniProt Q8VGP6
T14 sequence (whole entry): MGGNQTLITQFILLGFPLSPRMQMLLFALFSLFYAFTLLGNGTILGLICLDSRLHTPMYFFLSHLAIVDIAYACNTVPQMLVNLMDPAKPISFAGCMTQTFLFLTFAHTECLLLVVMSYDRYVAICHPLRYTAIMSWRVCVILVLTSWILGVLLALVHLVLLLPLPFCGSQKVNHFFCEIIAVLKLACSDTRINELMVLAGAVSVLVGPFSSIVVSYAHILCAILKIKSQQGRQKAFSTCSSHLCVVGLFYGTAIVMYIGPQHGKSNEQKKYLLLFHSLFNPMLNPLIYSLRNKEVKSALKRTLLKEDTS
Procedure, shortened: as §1

UniProt Q8VGQ3 = biological target: T15, UniProt Q8VGQ3
T15 sequence (whole entry): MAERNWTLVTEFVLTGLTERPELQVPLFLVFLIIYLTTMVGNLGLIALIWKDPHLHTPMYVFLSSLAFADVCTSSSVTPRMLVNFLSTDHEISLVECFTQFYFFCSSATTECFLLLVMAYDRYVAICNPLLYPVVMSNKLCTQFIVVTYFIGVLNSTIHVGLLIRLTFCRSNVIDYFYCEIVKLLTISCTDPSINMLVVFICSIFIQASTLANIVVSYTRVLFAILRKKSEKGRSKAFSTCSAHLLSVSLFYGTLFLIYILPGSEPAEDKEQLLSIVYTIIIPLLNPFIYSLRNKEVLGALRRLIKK
Procedure, shortened: as §1

UniProt Q8VGT4 = biological target: T16, UniProt Q8VGT4
T16 sequence (whole entry): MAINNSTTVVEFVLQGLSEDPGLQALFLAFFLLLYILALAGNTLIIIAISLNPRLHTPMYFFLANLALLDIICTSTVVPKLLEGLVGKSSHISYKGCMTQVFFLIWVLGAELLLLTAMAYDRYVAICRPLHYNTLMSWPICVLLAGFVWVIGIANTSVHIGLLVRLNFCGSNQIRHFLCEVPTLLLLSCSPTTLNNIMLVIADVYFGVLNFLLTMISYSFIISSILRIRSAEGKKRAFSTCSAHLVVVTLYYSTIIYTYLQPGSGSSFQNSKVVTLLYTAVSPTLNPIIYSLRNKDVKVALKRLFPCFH
Procedure, shortened: as §1

UniProt Q8VGV1 = biological target: T17, UniProt Q8VGV1
T17 sequence (whole entry): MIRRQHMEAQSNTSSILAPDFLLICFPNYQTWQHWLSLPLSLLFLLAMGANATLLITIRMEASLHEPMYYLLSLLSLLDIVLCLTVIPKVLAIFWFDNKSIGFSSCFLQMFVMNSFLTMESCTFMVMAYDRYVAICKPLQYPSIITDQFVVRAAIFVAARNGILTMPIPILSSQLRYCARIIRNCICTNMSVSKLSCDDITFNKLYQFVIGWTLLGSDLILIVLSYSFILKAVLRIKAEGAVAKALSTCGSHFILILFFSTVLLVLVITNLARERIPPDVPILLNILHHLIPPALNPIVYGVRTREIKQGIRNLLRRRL
Procedure, shortened: as §1

Structure (SMILES) | odorant receptor agonist call (UniProt Q8VGC6) | odorant receptor agonist call (UniProt Q8VGJ3) | odorant receptor agonist call (UniProt Q8VGL0) | odorant receptor agonist call (UniProt Q8VGU3) | odorant receptor agonist call (UniProt Q8VGV7) | odorant receptor agonist call (UniProt Q8VGX3) | odorant receptor agonist call (UniProt Q8VGX5) | odorant receptor agonist call (UniProt Q8VGD7) | odorant receptor agonist call (UniProt Q8VGH1) | odorant receptor agonist call (UniProt Q8VGJ1) | odorant receptor agonist call (UniProt Q8VGJ5) | odorant receptor agonist call (UniProt Q8VGL7) | odorant receptor agonist call (UniProt Q8VGM2) | odorant receptor agonist call (UniProt Q8VGP6) | odorant receptor agonist call (UniProt Q8VGQ3) | odorant receptor agonist call (UniProt Q8VGT4) | odorant receptor agonist call (UniProt Q8VGV1)
CCC(C)c1nccnc1OC (stereo not drawn) | inactive | inactive | inactive | inactive | inactive | inactive | active | – | – | – | – | – | – | – | – | – | –
CCc1occc(=O)c1O | inactive | inactive | inactive | inactive | inactive | inactive | active | – | – | – | – | – | – | – | – | – | –
O=C(O)CCCCCCCCC(=O)O | inactive | inactive | inactive | inactive | inactive | inactive | inactive | – | – | – | – | – | – | – | – | – | –
CCCCCCCC(C)=O | active | inactive | inactive | inactive | inactive | inactive | inactive | inactive | inactive | inactive | inactive | inactive | inactive | inactive | inactive | inactive | inactive
